Assay results from ChEMBL document CHEMBL1137333, “Synthesis, radiosynthesis, and biological evaluation of carbon-11 labeled 2beta-carbomethoxy-3beta-(3'-((Z)-2-haloethenyl)phenyl)nortropanes: candidate radioligands for in vivo imaging of the serotonin transporter with positron emission tomography” (J Med Chem, 2006).

Assays:
Cynomolgus monkey [1] = test: Uptake in anesthetized cynomolgus monkey medulla after 3.5 mins; assay type: ADME, organism-based, Medulla of organ; details: in vivo
How it was run: (§1)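 Baseline microPET scan (P4 scanner) of anesthetized cynomolgus monkeys after injection of the carbon-11 labelled nortropane tracer. Two baseline studies were run per tracer. Radioactivity was followed over time in regional brain time-activity curves.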

Cynomolgus monkey [2] = test: Uptake in anesthetized cynomolgus monkey medulla after 6.5 mins; assay type: ADME, organism-based, Medulla of organ; details: in vivo; how it was run: as §1
Cynomolgus monkey [3] = test: Uptake in anesthetized cynomolgus monkey medulla after 15.5 mins; assay type: ADME, organism-based, Medulla of organ; details: in vivo; how it was run: as §1
Cynomolgus monkey [4] = test: Uptake in anesthetized cynomolgus monkey medulla after 35.0 mins; assay type: ADME, organism-based, Medulla of organ; details: in vivo; how it was run: as §1
Cynomolgus monkey [5] = test: Uptake in anesthetized cynomolgus monkey medulla after 65.0 mins; assay type: ADME, organism-based, Medulla of organ; details: in vivo; how it was run: as §1
Cynomolgus monkey [6] = test: Uptake in anesthetized cynomolgus monkey medulla after 75.0 mins; assay type: ADME, organism-based, Medulla of organ; details: in vivo, 1.25 h; how it was run: as §1
Cynomolgus monkey [7] = test: Uptake in anesthetized cynomolgus monkey medulla after 115.0 mins; assay type: ADME, organism-based, Medulla of organ; details: in vivo; how it was run: as §1
Cynomolgus monkey [8] = test: Uptake in anesthetized cynomolgus monkey cerebellum after 2.5 mins; assay type: ADME, organism-based, Macaca mulatta; details: rhesus monkey, in vivo
How it was run: (§2)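 Baseline microPET (Concorde P4) regional brain time-activity curves in anesthetized cynomolgus monkey following injection of the [11C]-labelled tracer, with radioactivity followed over the scan.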

Cynomolgus monkey [9] = test: Uptake in anesthetized cynomolgus monkey cerebellum after 18.5 mins; assay type: ADME, organism-based, Macaca mulatta; details: rhesus monkey, in vivo; how it was run: as §2
Cynomolgus monkey [10] = test: Uptake in anesthetized cynomolgus monkey cerebellum after 45.0 mins; assay type: ADME, organism-based; details: in vivo, 0.75 h; how it was run: as §2
Cynomolgus monkey [11] = test: Uptake in anesthetized cynomolgus monkey cerebellum after 95.0 mins; assay type: ADME, organism-based; details: in vivo; how it was run: as §2
Cynomolgus monkey [12] = test: Uptake in anesthetized cynomolgus monkey frontal after 65.0 mins; assay type: ADME, organism-based, Frontal cortex; details: in vivo; how it was run: as §1
Cynomolgus monkey [13] = test: Uptake in anesthetized cynomolgus monkey cerebellum after 115.0 mins; assay type: ADME, organism-based; details: in vivo; how it was run: as §2
Cynomolgus monkey [14] = test: Uptake in anesthetized cynomolgus monkey occipital after 2.5 mins; assay type: ADME, organism-based, Macaca mulatta, Occipital cortex; details: rhesus monkey, in vivo; how it was run: as §1
Cynomolgus monkey [15] = test: Uptake in anesthetized cynomolgus monkey occipital after 15.5 mins; assay type: ADME, organism-based, Macaca mulatta, Occipital cortex; details: rhesus monkey, in vivo; how it was run: as §1
Cynomolgus monkey [16] = test: Uptake in anesthetized cynomolgus monkey occipital after 55.0 mins; assay type: ADME, organism-based, Occipital cortex; details: in vivo; how it was run: as §1
Cynomolgus monkey [17] = test: Uptake in anesthetized cynomolgus monkey occipital after 65.0 mins; assay type: ADME, organism-based, Macaca mulatta, Occipital cortex; details: rhesus monkey, in vivo; how it was run: as §1
Cynomolgus monkey [18] = test: Uptake in anesthetized cynomolgus monkey occipital after 85.0 mins; assay type: ADME, organism-based, Macaca mulatta, Occipital cortex; details: rhesus monkey, in vivo; how it was run: as §1
Cynomolgus monkey [19] = test: Uptake in anesthetized cynomolgus monkey frontal after 15.5 mins; assay type: ADME, organism-based, Frontal cortex; details: in vivo; how it was run: as §1
Cynomolgus monkey [20] = test: Uptake in anesthetized cynomolgus monkey frontal after 22.5 mins; assay type: ADME, organism-based, Frontal cortex; details: in vivo, 0.375 h; how it was run: as §1
Cynomolgus monkey [21] = test: Uptake in anesthetized cynomolgus monkey frontal after 27.5 mins; assay type: ADME, organism-based, Frontal cortex; details: in vivo; how it was run: as §1
Cynomolgus monkey [22] = test: Uptake in anesthetized cynomolgus monkey frontal after 35.0 mins; assay type: ADME, organism-based, Frontal cortex; details: in vivo; how it was run: as §1
Cynomolgus monkey [23] = test: Uptake in anesthetized cynomolgus monkey frontal after 45.0 mins; assay type: ADME, organism-based, Frontal cortex; details: in vivo, 0.75 h; how it was run: as §1
Cynomolgus monkey [24] = test: Ratio of uptake in thalamus to cerebellum of anesthetized cynomolgus monkey after 65 mins; assay type: ADME, organism-based; details: in vivo
How it was run: (§3)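 Baseline microPET (Concorde P4) in anesthetized cynomolgus monkey after injection of the [11C]-labelled tracer. Regional time-activity curves were taken, and each region's uptake was divided by cerebellum uptake (low-SERT reference) at 65, 85 and 105 min postinjection.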

Cynomolgus monkey [25] = test: Ratio of uptake in midbrain to cerebellum of anesthetized cynomolgus monkey after 65 mins; assay type: ADME, organism-based; details: in vivo; how it was run: as §3
Cynomolgus monkey [26] = test: Ratio of uptake in occipital to cerebellum of anesthetized cynomolgus monkey after 85 mins; assay type: ADME, organism-based; details: in vivo; how it was run: as §3
Cynomolgus monkey [27] = test: Ratio of uptake in pons to cerebellum of anesthetized cynomolgus monkey after 105 mins; assay type: ADME, organism-based; details: in vivo, 1.75 h; how it was run: as §3
Cynomolgus monkey [28] = test: Ratio of uptake in medulla to cerebellum of anesthetized cynomolgus monkey after 105 mins; assay type: ADME, organism-based; details: in vivo, 1.75 h; how it was run: as §3
Cynomolgus monkey [29] = test: Ratio of uptake in frontal to cerebellum of anesthetized cynomolgus monkey after 105 mins; assay type: ADME, organism-based; details: in vivo, 1.75 h; how it was run: as §3
Cynomolgus monkey [30] = test: Ratio of uptake in occipital to cerebellum of anesthetized cynomolgus monkey after 105 mins; assay type: ADME, organism-based; details: in vivo, 1.75 h; how it was run: as §3
Cynomolgus monkey [31] = test: Uptake in anesthetized cynomolgus monkey caudate after 0.5 mins; assay type: ADME, organism-based, Caudate nucleus; details: in vivo; how it was run: as §2
Cynomolgus monkey [32] = test: Uptake in anesthetized cynomolgus monkey caudate after 2.5 mins; assay type: ADME, organism-based, Caudate nucleus; details: in vivo; how it was run: as §2
Cynomolgus monkey [33] = test: Uptake in anesthetized cynomolgus monkey caudate after 27.5 mins; assay type: ADME, organism-based, Caudate nucleus; details: in vivo; how it was run: as §2
Cynomolgus monkey [34] = test: Uptake in anesthetized cynomolgus monkey caudate after 35.0 mins; assay type: ADME, organism-based, Caudate nucleus; details: in vivo; how it was run: as §2

In the case of [11CH3]OC(=O)[C@@H]1C2CCC(C[C@@H]1c1cccc(/C=C/I)c1)N2 (some centres undefined), the Drug uptake (Cynomolgus monkey [1]) is reported as 2.62, the Drug uptake (Cynomolgus monkey [2]) is reported as 5.28 and the Drug uptake (Cynomolgus monkey [3]) is reported as 6.72. It also gave a Drug uptake (Cynomolgus monkey [4]) of 7.36, a Drug uptake (Cynomolgus monkey [5]) of 6.94 and a Drug uptake (Cynomolgus monkey [6]) of 6.9. It also gave a Drug uptake (Cynomolgus monkey [7]) of 6.11, a Drug uptake (Cynomolgus monkey [8]) of 1.2 and a Drug uptake (Cynomolgus monkey [9]) of 5.74. It also gave a Drug uptake (Cynomolgus monkey [10]) of 5.11, a Drug uptake (Cynomolgus monkey [11]) of 3.46 and a Drug uptake (Cynomolgus monkey [12]) of 3.9. The Drug uptake (Cynomolgus monkey [13]) was 3.05, the Drug uptake (Cynomolgus monkey [14]) was 0.85 and the Drug uptake (Cynomolgus monkey [15]) was 4.69. The Drug uptake (Cynomolgus monkey [16]) was 4.58, the Drug uptake (Cynomolgus monkey [17]) was 4.4 and the Drug uptake (Cynomolgus monkey [18]) was 4. It also gave a Drug uptake (Cynomolgus monkey [19]) of 3.69, a Drug uptake (Cynomolgus monkey [20]) of 4.03 and a Drug uptake (Cynomolgus monkey [21]) of 4.09. The Drug uptake (Cynomolgus monkey [22]) was 4.13, the Drug uptake (Cynomolgus monkey [23]) was 4.13 and the Ratio (Cynomolgus monkey [24]) was 1.6. The Ratio (Cynomolgus monkey [25]) was 1.7, the Ratio (Cynomolgus monkey [26]) was 1 and the Ratio (Cynomolgus monkey [27]) was 1.8. For the same compound, the Ratio (Cynomolgus monkey [28]) was 2.1, the Ratio (Cynomolgus monkey [29]) was 1.2 and the Ratio (Cynomolgus monkey [30]) was 1.1. For the same compound, the Drug uptake (Cynomolgus monkey [31]) was 0.01, the Drug uptake (Cynomolgus monkey [32]) was 0.89 and the Drug uptake (Cynomolgus monkey [33]) was 5.41. The Drug uptake (Cynomolgus monkey [34]) was 5.74.
